Results from ChEMBL document CHEMBL2434922, “Microwave assisted synthesis of dihydrobenzo[4,5]imidazo[1,2-a]pyrimidin-4-ones; synthesis, in vitro antimicrobial and anticancer activities of novel coumarin substituted dihydrobenzo[4,5]imidazo[1,2-a]pyrimidin-4-ones” (2013).
Values after ≈ are worked out from the molar mass of the structure shown.

How the values were obtained:
Type in all cases: functional
[1] = system: Klebsiella pneumoniae; experiment: Antibacterial activity against Klebsiella pneumoniae assessed as growth inhibition after 18 hrs by broth microdilution method
[2] = system: Enterococcus faecalis; experiment: Antibacterial activity against Enterococcus faecalis assessed as growth inhibition after 18 hrs by broth microdilution method
[3] = system: Staphylococcus aureus; experiment: Antibacterial activity against Staphylococcus aureus assessed as growth inhibition after 18 hrs by broth microdilution method
[4] = system: Streptococcus mutans; experiment: Antibacterial activity against Streptococcus mutans assessed as growth inhibition after 18 hrs by broth microdilution method
[5] = system: Fusarium oxysporum; experiment: Antifungal activity against Fusarium oxysporum assessed as growth inhibition after 48 to 72 hrs by broth microdilution method
[6] = system: Aspergillus niger; experiment: Antifungal activity against Aspergillus niger assessed as growth inhibition after 48 to 72 hrs by broth microdilution method
[7] = Cytotoxicity against mouse Daltons ascitic lymphoma cells assessed as dead cells at 100 ug/ml after 3 hrs by trypan blue exclusion assay relative to control
Outline: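 DAL cells (0.2 mL, 10⁶ cells/mL) mixed with ice-cold PBS pH 7.4 and compound (100 µg/mL), held at 37 °C under 5% CO₂ for 3 h. Aliquot then stained with 0.4% trypan blue in normal saline for 5–15 min at room temperature. Live and dead cells counted in a Neubauer chamber; % dead = dead/(dead+live) × 100.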

[8] = system: Aspergillus flavus; experiment: Antifungal activity against Aspergillus flavus assessed as growth inhibition after 48 to 72 hrs by broth microdilution method
[9] = system: Penicillium chrysogenum; experiment: Antifungal activity against Penicillium chrysogenum assessed as growth inhibition after 48 to 72 hrs by broth microdilution method
[10] = system: Candida albicans; experiment: Antifungal activity against Candida albicans assessed as growth inhibition after 48 to 72 hrs by broth microdilution method
[11] = system: Aspergillus fumigatus; experiment: Antifungal activity against Aspergillus fumigatus assessed as growth inhibition after 48 to 72 hrs by broth microdilution method
[12] = system: Pseudomonas aeruginosa; experiment: Antibacterial activity against Pseudomonas aeruginosa assessed as growth inhibition after 18 hrs by broth microdilution method
[13] = system: Escherichia coli; experiment: Antibacterial activity against Escherichia coli assessed as growth inhibition after 18 hrs by broth microdilution method

SMILES | MIC [1] | MIC [2] | MIC [3] | MIC [4] | MIC [5] | MIC [6] | mortality at 100 µg/mL [7] | MIC [8] | MIC [9] | MIC [10] | MIC [11] | MIC [12] | MIC [13]
O=C(O)c1cn(C2CC2)c2cc(N3CCNCC3)c(F)cc2c1=O [CIPROFLOXACIN] | 1 µg/mL (≈ 3.02 µM) | 2 µg/mL (≈ 6.04 µM) | 2 µg/mL (≈ 6.04 µM) | 2 µg/mL (≈ 6.04 µM) |  |  |  |  |  |  |  |  | 
O=c1cc(-c2cccc(F)c2)nc2[nH]c3ccccc3n12 | 100 µg/mL (≈ 358 µM) | 0.2 µg/mL (≈ 0.716 µM) | 100 µg/mL (≈ 358 µM) | 12.5 µg/mL (≈ 44.8 µM) | 0.4 µg/mL (≈ 1.43 µM) | 12.5 µg/mL (≈ 44.8 µM) | 54% | 0.8 µg/mL (≈ 2.86 µM) | 0.2 µg/mL (≈ 0.716 µM) | 1.6 µg/mL (≈ 5.73 µM) | 0.8 µg/mL (≈ 2.86 µM) | 25 µg/mL (≈ 89.5 µM) | 100 µg/mL (≈ 358 µM)
Cc1ccc2oc(=O)cc(Cn3c4ccccc4n4c(=O)cc(C(F)(F)F)nc34)c2c1 | 100 µg/mL (≈ 235 µM) | 0.4 µg/mL (≈ 0.94 µM) | 100 µg/mL (≈ 235 µM) | 12.5 µg/mL (≈ 29.4 µM) | 0.2 µg/mL (≈ 0.47 µM) | 12.5 µg/mL (≈ 29.4 µM) | 69% | 12.5 µg/mL (≈ 29.4 µM) | 0.2 µg/mL (≈ 0.47 µM) | 50 µg/mL (≈ 118 µM) | 25 µg/mL (≈ 58.8 µM) | > 100 µg/mL | 100 µg/mL (≈ 235 µM)
COc1ccc2oc(=O)cc(Cn3c4ccccc4n4c(=O)cc(C(F)(F)F)nc34)c2c1 | 100 µg/mL (≈ 227 µM) | 0.4 µg/mL (≈ 0.906 µM) | 100 µg/mL (≈ 227 µM) | 12.5 µg/mL (≈ 28.3 µM) | 0.2 µg/mL (≈ 0.453 µM) | 25 µg/mL (≈ 56.6 µM) | 58% | 3.12 µg/mL (≈ 7.07 µM) | 0.4 µg/mL (≈ 0.906 µM) | 50 µg/mL (≈ 113 µM) | 6.25 µg/mL (≈ 14.2 µM) | > 100 µg/mL | 100 µg/mL (≈ 227 µM)
O=c1cc(-c2cccc(Cl)c2)nc2[nH]c3ccccc3n12 | 100 µg/mL (≈ 338 µM) | 0.2 µg/mL (≈ 0.676 µM) | 100 µg/mL (≈ 338 µM) | 25 µg/mL (≈ 84.5 µM) | 0.2 µg/mL (≈ 0.676 µM) | 25 µg/mL (≈ 84.5 µM) | 71% | 0.2 µg/mL (≈ 0.676 µM) | 0.4 µg/mL (≈ 1.35 µM) | 1.6 µg/mL (≈ 5.41 µM) | 0.2 µg/mL (≈ 0.676 µM) | 100 µg/mL (≈ 338 µM) | 100 µg/mL (≈ 338 µM)
O=c1cc(-c2ccc(F)cc2)nc2[nH]c3ccccc3n12 | 100 µg/mL (≈ 358 µM) | 0.2 µg/mL (≈ 0.716 µM) | 100 µg/mL (≈ 358 µM) | 12.5 µg/mL (≈ 44.8 µM) | 0.4 µg/mL (≈ 1.43 µM) | 1.6 µg/mL (≈ 5.73 µM) | 83% | 0.2 µg/mL (≈ 0.716 µM) | 0.4 µg/mL (≈ 1.43 µM) | 1.6 µg/mL (≈ 5.73 µM) | 0.2 µg/mL (≈ 0.716 µM) | 100 µg/mL (≈ 358 µM) | 100 µg/mL (≈ 358 µM)
O=c1cc(-c2ccc(C(F)(F)F)cc2)nc2[nH]c3ccccc3n12 | > 100 µg/mL | 0.2 µg/mL (≈ 0.607 µM) | > 100 µg/mL | > 100 µg/mL | 0.2 µg/mL (≈ 0.607 µM) | 100 µg/mL (≈ 304 µM) | 79% | 1.6 µg/mL (≈ 4.86 µM) | 0.2 µg/mL (≈ 0.607 µM) | 6.25 µg/mL (≈ 19 µM) | 1.6 µg/mL (≈ 4.86 µM) | > 100 µg/mL | > 100 µg/mL
OC(Cn1cncn1)(Cn1cncn1)c1ccc(F)cc1F [FLUCONAZOLE] |  |  |  |  | 8 µg/mL (≈ 26.1 µM) | 8 µg/mL (≈ 26.1 µM) |  | 8 µg/mL (≈ 26.1 µM) | 8 µg/mL (≈ 26.1 µM) | 16 µg/mL (≈ 52.2 µM) | 8 µg/mL (≈ 26.1 µM) |  | 
CC(C)c1cc(O)n2c(n1)nc1ccccc12 | 100 µg/mL (≈ 440 µM) | 0.2 µg/mL (≈ 0.88 µM) | 100 µg/mL (≈ 440 µM) | 25 µg/mL (≈ 110 µM) | 0.4 µg/mL (≈ 1.76 µM) | 25 µg/mL (≈ 110 µM) | 57% | 1.6 µg/mL (≈ 7.04 µM) | 0.2 µg/mL (≈ 0.88 µM) | 3.12 µg/mL (≈ 13.7 µM) | 1.6 µg/mL (≈ 7.04 µM) | 12.5 µg/mL (≈ 55 µM) | 12.5 µg/mL (≈ 55 µM)
CC(C)c1cc(=O)n2c3ccccc3n(Cc3cc(=O)oc4ccc(Cl)cc34)c2n1 | 100 µg/mL (≈ 238 µM) | 0.4 µg/mL (≈ 0.953 µM) | 100 µg/mL (≈ 238 µM) | 12.5 µg/mL (≈ 29.8 µM) | 0.2 µg/mL (≈ 0.476 µM) | 12.5 µg/mL (≈ 29.8 µM) | 88% | 1.6 µg/mL (≈ 3.81 µM) | 0.4 µg/mL (≈ 0.953 µM) | 50 µg/mL (≈ 119 µM) | 0.8 µg/mL (≈ 1.91 µM) | 100 µg/mL (≈ 238 µM) | 100 µg/mL (≈ 238 µM)
O=c1cc(C(F)(F)F)nc2[nH]c3ccccc3n12 | 100 µg/mL (≈ 395 µM) | 0.2 µg/mL (≈ 0.79 µM) | 100 µg/mL (≈ 395 µM) | 50 µg/mL (≈ 197 µM) | 0.2 µg/mL (≈ 0.79 µM) | 6.25 µg/mL (≈ 24.7 µM) | 80% | 0.8 µg/mL (≈ 3.16 µM) | 0.4 µg/mL (≈ 1.58 µM) | 1.6 µg/mL (≈ 6.32 µM) | 0.8 µg/mL (≈ 3.16 µM) | 100 µg/mL (≈ 395 µM) | 100 µg/mL (≈ 395 µM)
CC(C)c1cc(=O)n2c3ccccc3n(Cc3cc(=O)oc4ccc(Br)cc34)c2n1 | > 100 µg/mL | 0.8 µg/mL (≈ 1.72 µM) | > 100 µg/mL | > 100 µg/mL | 0.2 µg/mL (≈ 0.431 µM) | 25 µg/mL (≈ 53.8 µM) | 47% | 0.8 µg/mL (≈ 1.72 µM) | 0.2 µg/mL (≈ 0.431 µM) | 50 µg/mL (≈ 108 µM) | 0.8 µg/mL (≈ 1.72 µM) | > 100 µg/mL | 100 µg/mL (≈ 215 µM)
O=c1[nH]cc(F)c(=O)[nH]1 [FLUOROURACIL] |  |  |  |  |  |  | 88% |  |  |  |  |  | 
O=c1cc(Cn2c3ccccc3n3c(=O)cc(C(F)(F)F)nc23)c2cc(F)ccc2o1 | 100 µg/mL (≈ 233 µM) | 0.8 µg/mL (≈ 1.86 µM) | 100 µg/mL (≈ 233 µM) | 12.5 µg/mL (≈ 29.1 µM) | 0.2 µg/mL (≈ 0.466 µM) | 25 µg/mL (≈ 58.2 µM) | 79% | 1.6 µg/mL (≈ 3.73 µM) | 0.2 µg/mL (≈ 0.466 µM) | 50 µg/mL (≈ 116 µM) | 1.6 µg/mL (≈ 3.73 µM) | 100 µg/mL (≈ 233 µM) | 100 µg/mL (≈ 233 µM)
Oc1cc(-c2ccccc2)nc2nc3ccccc3n12 | 100 µg/mL (≈ 383 µM) | 0.2 µg/mL (≈ 0.765 µM) | 100 µg/mL (≈ 383 µM) | 100 µg/mL (≈ 383 µM) | 0.2 µg/mL (≈ 0.765 µM) | 6.25 µg/mL (≈ 23.9 µM) | 58% | 0.8 µg/mL (≈ 3.06 µM) | 0.2 µg/mL (≈ 0.765 µM) | 1.6 µg/mL (≈ 6.12 µM) | 0.8 µg/mL (≈ 3.06 µM) | 100 µg/mL (≈ 383 µM) | 100 µg/mL (≈ 383 µM)
COc1ccc2oc(=O)cc(Cn3c4ccccc4n4c(=O)cc(C(C)C)nc34)c2c1 | 100 µg/mL (≈ 241 µM) | 0.4 µg/mL (≈ 0.963 µM) | 100 µg/mL (≈ 241 µM) | 3.16 µg/mL (≈ 7.61 µM) | 0.2 µg/mL (≈ 0.481 µM) | 50 µg/mL (≈ 120 µM) | 62% | 0.8 µg/mL (≈ 1.93 µM) | 0.8 µg/mL (≈ 1.93 µM) | 25 µg/mL (≈ 60.2 µM) | 0.8 µg/mL (≈ 1.93 µM) | > 100 µg/mL | 100 µg/mL (≈ 241 µM)
COc1ccc(-c2cc(=O)n3c(n2)[nH]c2ccccc23)cc1 | 100 µg/mL (≈ 343 µM) | 0.2 µg/mL (≈ 0.687 µM) | 100 µg/mL (≈ 343 µM) | 100 µg/mL (≈ 343 µM) | 0.2 µg/mL (≈ 0.687 µM) | 25 µg/mL (≈ 85.8 µM) | 64% | 0.8 µg/mL (≈ 2.75 µM) | 0.4 µg/mL (≈ 1.37 µM) | 6.25 µg/mL (≈ 21.5 µM) | 1.6 µg/mL (≈ 5.49 µM) | 100 µg/mL (≈ 343 µM) | 100 µg/mL (≈ 343 µM)
CC(C)c1cc(=O)n2c3ccccc3n(Cc3cc(=O)oc4ccc(F)cc34)c2n1 | 100 µg/mL (≈ 248 µM) | 0.4 µg/mL (≈ 0.992 µM) | 100 µg/mL (≈ 248 µM) | 0.8 µg/mL (≈ 1.98 µM) | 0.2 µg/mL (≈ 0.496 µM) | 1.6 µg/mL (≈ 3.97 µM) | 81% | 1.6 µg/mL (≈ 3.97 µM) | 0.4 µg/mL (≈ 0.992 µM) | 25 µg/mL (≈ 62 µM) | 0.8 µg/mL (≈ 1.98 µM) | 100 µg/mL (≈ 248 µM) | 100 µg/mL (≈ 248 µM)
Cc1cc(C)c2oc(=O)cc(Cn3c4ccccc4n4c(=O)cc(C(F)(F)F)nc34)c2c1 | 100 µg/mL (≈ 228 µM) | 0.4 µg/mL (≈ 0.91 µM) | 100 µg/mL (≈ 228 µM) | 0.2 µg/mL (≈ 0.455 µM) | 0.2 µg/mL (≈ 0.455 µM) | 3.12 µg/mL (≈ 7.1 µM) | 78% | 3.12 µg/mL (≈ 7.1 µM) | 0.2 µg/mL (≈ 0.455 µM) | 50 µg/mL (≈ 114 µM) | 1.6 µg/mL (≈ 3.64 µM) | 100 µg/mL (≈ 228 µM) | 100 µg/mL (≈ 228 µM)
